Screening results from PubChem.
tolC growth inh = growth inhibitors of E. coli BW25113 tolC mutant; 65,000 compounds, 2.2% hits; OD615; AID 573; growth inhibition, % at 10 µM (by protocol);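 active = growth inhibition at or above a cutoff equal to the mean over every tested compound plus 3 SD, cut at about 60% in these data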;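 note: growth measured after 20 h incubation at 37 °C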
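test system = E. coli BW25113 ΔtolC::kan bacteria | medium = LB with kanamycin 50 µg/mL | signal = OD at 615 nm | schedule = 37 °C, 20 h exposure | evaluation = % inhibition of E. coli growth | compound dosing = one dose of 10 µM final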
PLAP activator = activates human placental alkaline phosphatase | P05187 | purified PLAP enzyme, luminescent substrate read-out; stronger effect = higher value | activation fold at 20 µM | 96,000 compounds, 1.2% hits; in the data active = activation fold above about 2
E coli WT exp = E. coli BW25113 growth inhibition, expanded screen | AID 710 | growth inhibition, % at 100 µM | OD600 absorbance | 98,000 compounds, 0.15% hits;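 active = growth inhibition above about 50% at one test dose, limit read from the data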;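 note: growth measured after 20 h incubation at 37 °C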
HePTP inh = human HePTP phosphatase inhibition; P35236; recombinant HePTP phosphatase activity, OD absorbance; inhibition, % at 20 µM; 110,000 compounds, 0.64% hits; in the data active = inhibition above about 50%;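 note: plate controls were vehicle for no effect and reference inhibitor for full effect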
Target sequence (P35236 whole entry, looked up): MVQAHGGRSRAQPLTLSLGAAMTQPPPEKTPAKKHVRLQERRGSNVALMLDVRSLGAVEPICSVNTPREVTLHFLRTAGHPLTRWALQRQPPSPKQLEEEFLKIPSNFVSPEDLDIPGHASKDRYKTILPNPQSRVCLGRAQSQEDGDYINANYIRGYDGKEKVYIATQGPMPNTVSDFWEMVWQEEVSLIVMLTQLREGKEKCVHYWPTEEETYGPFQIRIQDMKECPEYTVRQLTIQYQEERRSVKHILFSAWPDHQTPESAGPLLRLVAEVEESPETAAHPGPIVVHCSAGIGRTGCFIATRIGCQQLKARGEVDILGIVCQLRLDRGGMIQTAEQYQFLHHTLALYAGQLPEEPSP
AP ELISA ortho = orthogonal test for alternative complement pathway inhibitors; AID 1235; Human serum alternative complement pathway, LPS-coated ELISA, C3 deposition; tested in compound mixtures; inhibition, % at 5 µM; 62,000 compounds, 0.08% hits;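 active = inhibition above 30% in each of the two pooled mixtures holding the compound, so the lower value exceeds 30%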;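 note: 0% = serum in Mg-EGTA without compound and 100% = EDTA serum blank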
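Test system: human serum alternative complement pathway, C3 deposition on LPS-coated wells; also added: Plate-bound LPS; doses: 5 µM per compound in ten-compound mixtures; schedule: 1 h at 37 °C; detection: Anti-C3 ELISA, OD 450 nm; evaluation: percent inhibition of C3 deposition onto LPS; repeats: two pool placements per compound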
Numbers without * were called inactive. Sampled rows, rich in hits. Any-hit rate of the full collection: about 2.3%.

Brc1ccc(-c2nc(-c3ccccc3)no2)o1 was read as tolC growth inh 98*, PLAP activator 0.9, E coli WT exp 7, HePTP inh -6 and AP ELISA ortho 5.
Screening CCc1cc2cc(C(=O)N3CCN(Cc4ccccc4)CC3)sc2s1 returned tolC growth inh 98*, PLAP activator 1.5, E coli WT exp -7, HePTP inh 9 and AP ELISA ortho 2.
`CCOC(=O)C(CCCOc1ccc(C)cc1C)C(=O)OCC` gave HePTP inh -17.
For CCOC(=O)Cc1nnc2c(Nc3ccc(Cl)cc3)nc3nonc3n12 the results were tolC growth inh 100*, PLAP activator 0.9, E coli WT exp 11, HePTP inh 9 and AP ELISA ortho -9.
CCCOc1ccc(C2C(C(=O)OC)=CN(CCOC)C=C2C(=O)OC)cc1 was read as tolC growth inh 13, PLAP activator 2.1*, E coli WT exp 6, HePTP inh 4 and AP ELISA ortho 11.
For Cc1ccc(SCC(=O)N(Cc2nc(-c3ccccc3)no2)C(C)C)cc1 the results were tolC growth inh 74*, PLAP activator 1.2, E coli WT exp -4, HePTP inh -3 and AP ELISA ortho 6.
Screening COc1ccc(S(=O)(=O)Nc2ccc(S(=O)(=O)N3CCCC3)cc2)cc1 returned PLAP activator 1.2 and E coli WT exp 0.
Screening O=C(CN(Cc1ccccc1)Cc1ccccc1)NC12CC3CC(CC(C3)C1)C2 returned HePTP inh 1.
For Clc1ccc(Cn2ncc3c(NCc4ccco4)ncnc32)c(Cl)c1 the results were tolC growth inh 68*, PLAP activator 1.1, E coli WT exp 2, HePTP inh -5 and AP ELISA ortho -21.
For COc1cccc2sc(Nc3nnc(-c4cccs4)o3)nc12 the results were tolC growth inh -20, PLAP activator 1, E coli WT exp -2, HePTP inh 6 and AP ELISA ortho 20.
Screening Cc1cc(C)c(C(=O)/C(=C/c2ccccc2)c2ccccc2)c(=O)[nH]1 returned HePTP inh -23.
For COc1ccc(Nc2ncnc3nc[nH]c23)cc1OC the results were tolC growth inh -21, PLAP activator 2*, E coli WT exp 0, HePTP inh 4 and AP ELISA ortho 22.
Screening O=C(N/N=C/c1ccc2c(c1)OCO2)c1sc2cc(Cl)ccc2c1Cl returned HePTP inh 58*.
For Cc1cc(NC(=O)c2c(F)cccc2Cl)n(-c2nc3ccccc3[nH]2)n1 the results were PLAP activator 2.6* and E coli WT exp 2.
For CCOc1ccc(NC(=O)CN(C)CC(=O)Nc2cc(Cl)ccc2C#N)cc1OCC the results were PLAP activator 2.1* and E coli WT exp 4.
`CN1CCN(C(=O)c2cc3nc(-c4ccc([N+](=O)[O-])cc4)cc(C(F)(F)F)n3n2)CC1` gave HePTP inh 7.
Screening CSc1ccc(/C=C/C(=O)c2ccc(NC(=O)c3ccco3)cc2)cc1 returned HePTP inh 14.
Screening COc1ccc2c(=O)c3c(=O)n(Cc4ccco4)c(-c4ccccc4)nc3oc2c1 returned tolC growth inh 14, PLAP activator 0.8, E coli WT exp -12, HePTP inh 1 and AP ELISA ortho 10.
c1cc(CSc2nc3ccccc3[nH]2)nc(CSc2nc3ccccc3[nH]2)c1 was read as HePTP inh -7.
`Cc1ccc(C(=O)N/C(=C\c2cccc([N+](=O)[O-])c2)C(=O)Nc2ccc(C)c(C)c2)cc1` gave HePTP inh 5.
Screening O=C(Nc1ccc2nc(-c3cccs3)[nH]c2c1)c1cccs1 returned tolC growth inh 20, PLAP activator 1.2, E coli WT exp -3, HePTP inh -3 and AP ELISA ortho -9.
Screening O=S(=O)(Nc1ccc2oc(-c3ccccc3)nc2c1)c1ccccc1 returned tolC growth inh 100*, PLAP activator 1.3, E coli WT exp -4, HePTP inh -5 and AP ELISA ortho 12.
Screening O=C(Nc1c[nH]c(=O)[nH]c1=O)c1ccc2c(c1)C(=O)N(c1ccccc1-c1ccccc1)C2=O returned HePTP inh 0.
Screening CC(Sc1n[nH]c(N)n1)C(=O)C12CC3CC(CC(C3)C1)C2 (centres undefined) returned PLAP activator 2* and E coli WT exp -3.
O=C(c1ccc(COc2c(F)c(F)cc(F)c2F)o1)N1CCN(c2ccc(Cl)cc2)CC1 was read as tolC growth inh 62*, PLAP activator 0.9, E coli WT exp -7, HePTP inh -5 and AP ELISA ortho 1.
`CCOc1ccccc1N1CC(O)=C(c2nc3ccccc3s2)C1=N` gave tolC growth inh 51, PLAP activator 1, E coli WT exp -14, HePTP inh 4 and AP ELISA ortho 2.
Screening Cc1cc(C)nc(N(C#N)CC(=O)c2ccccc2)n1 returned tolC growth inh -3, PLAP activator 0.9, E coli WT exp 5, HePTP inh 2 and AP ELISA ortho -1.
